Measurements reported in ChEMBL document CHEMBL1157373, “Dual targeting of DNA gyrase and topoisomerase IV: target interactions of heteroaryl isothiazolones in Staphylococcus aureus” (Antimicrob Agents Chemother, 2007).
≈ marks a conversion by molar mass, not a printed value.

Columns and labels:
Staphylococcus aureus [1] = assay: Antibacterial activity against Staphylococcus aureus ACH-0201 isolate with gyrA Ser84Leu, Glu88Val and grlA Ser80Phe, Ala116Val mutant after 24 hrs by broth microdilution method; format: functional
Staphylococcus aureus [2] = assay: Antibacterial activity against Staphylococcus aureus ATCC 29213 after 24 hrs by broth microdilution method; format: functional; details: ATCC 29213, 24 h
Summary of the method: (§1)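 Broth microdilution per CLSI guidelines. MIC taken as the lowest concentration preventing visible growth at 24 h. Each MIC determined at least twice.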

Staphylococcus aureus [3] = assay: Antibacterial activity against Staphylococcus aureus BSA643 isolate with gyrA Ser84Leu and grlA Ser80Tyr, Glu84Gly mutant after 24 hrs by broth microdilution method; format: functional
Staphylococcus aureus [4] = assay: Antibacterial activity against Staphylococcus aureus ACH-0204 isolate with gyrA Ser84Leu mutant after 24 hrs by broth microdilution method; format: functional; summary of the method: as §1
Staphylococcus aureus [5] = assay: Antibacterial activity against Staphylococcus aureus ATCC 33591 isolate after 24 hrs by broth microdilution method; format: functional; details: ATCC 33591, 24 h; summary of the method: as §1
Staphylococcus aureus [6] = assay: Antibacterial activity against Staphylococcus aureus ACH-0221 isolate with gyrA Ser84Leu mutant after 24 hrs by broth microdilution method; format: functional; summary of the method: as §1
Staphylococcus aureus [7] = assay: Antibacterial activity against Staphylococcus aureus ACH-0231 isolate with gyrA Ser84Leu, Glu88Lys and grlA Ser80Tyr, Glu84Gly mutant after 24 hrs by broth microdilution method; format: functional
Staphylococcus aureus [8] = assay: Antibacterial activity against Staphylococcus aureus ACH-0141 isolate with gyrA Ser84Leu, Glu88Val and grlA Ser80Phe, Ala116Val mutant after 24 hrs by broth microdilution method; format: functional
Staphylococcus aureus [9] = assay: Antibacterial activity against Staphylococcus aureus ACH-0218 isolate with grlA Glu84Lys mutant after 24 hrs by broth microdilution method; format: functional; summary of the method: as §1
Staphylococcus aureus [10] = assay: Antibacterial activity against Staphylococcus aureus ACH-0210 isolate with gyrA Ser84Leu and grlA Ser80Phe mutant after 24 hrs by broth microdilution method; format: functional
Staphylococcus aureus [11] = assay: Antibacterial activity against Staphylococcus aureus ACH-0203 isolate with gyrA Ser84Leu and grlA Ser80Phe, Ala116Val mutant after 24 hrs by broth microdilution method; format: functional; summary of the method: as §1
Staphylococcus aureus [12] = assay: Antibacterial activity against Staphylococcus aureus BSA678 isolate with gyrA Ser84Leu, Ser85Pro and grlA Ser80Phe, Glu84Lys mutant after 24 hrs by broth microdilution method
Staphylococcus aureus [13] = assay: (§2) Antibacterial activity against Staphylococcus aureus ACH-0129 isolate with gyrA Ser84Leu, Glu88Val and grlA Ser80Phe, Ala116Val mutant after 24 hrs by broth microdilution method; format: functional
Staphylococcus aureus [14] = assay: Antibacterial activity against Staphylococcus aureus ACH-0192 isolate with gyrA Ser84Leu and grlA Ser80Phe, Ala116Val mutant after 24 hrs by broth microdilution method; format: functional
Staphylococcus aureus [15] = assay: Antibacterial activity against Staphylococcus aureus ACH-0186 isolate with gyrA Ser84Leu and grlA Ser80Phe, Ala116Val mutant after 24 hrs by broth microdilution method; format: functional
Staphylococcus aureus [16] = assay: Antibacterial activity against Staphylococcus aureus ACH-0126 isolate with gyrA Ser84Leu and grlA Ser80Phe mutant after 24 hrs by broth microdilution method; format: functional
Staphylococcus aureus [17] = assay: Antibacterial activity against Staphylococcus aureus ACH-0206 isolate with gyrA Ser84Leu mutant after 24 hrs by broth microdilution method; format: functional; summary of the method: as §1
Staphylococcus aureus [18] = assay: Antibacterial activity against Staphylococcus aureus ATCC 700699 isolate with gyrA Ser84Leu, Glu409Lys and grlA Ser80Phe mutant after 24 hrs by broth microdilution method; format: functional; details: ATCC 700699, 24 h
Staphylococcus aureus [19] = assay: Antibacterial activity against Staphylococcus aureus ACH-0216 isolate with grlA Ser80Phe mutant after 24 hrs by broth microdilution method; format: functional; summary of the method: as §1
Staphylococcus aureus [20] = assay: as §2; format: functional; remark: listed apart in the source
Staphylococcus aureus [21] = assay: Antibacterial activity against Staphylococcus aureus NY2746 isolate with gyrA Ser84Leu and grlA Ser80Phe mutant after 24 hrs by broth microdilution method; format: functional

Cc1cc(-c2cc3c(cc2F)c(=O)c2c(=O)[nH]sc2n3C2CC2)ccn1 gave an MIC (Staphylococcus aureus [1]) of 8 mg/L (≈ 21.8 µM), an MIC (Staphylococcus aureus [2]) of 0.008 mg/L (≈ 0.0218 µM) and an MIC (Staphylococcus aureus [3]) of 0.25 mg/L (≈ 0.68 µM). The MIC (Staphylococcus aureus [4]) was 0.03 mg/L (≈ 0.0817 µM), the MIC (Staphylococcus aureus [5]) was 0.004 mg/L (≈ 0.0109 µM) and the MIC (Staphylococcus aureus [6]) was 0.03 mg/L (≈ 0.0817 µM). The MIC (Staphylococcus aureus [7]) was 16 mg/L (≈ 43.5 µM), the MIC (Staphylococcus aureus [8]) was 16 mg/L (≈ 43.5 µM) and the MIC (Staphylococcus aureus [9]) was 0.08 mg/L (≈ 0.218 µM). For the same molecule, the MIC (Staphylococcus aureus [10]) was 0.5 mg/L (≈ 1.36 µM), the MIC (Staphylococcus aureus [11]) was 2 mg/L (≈ 5.44 µM) and the MIC (Staphylococcus aureus [12]) was 4 mg/L (≈ 10.9 µM). The MIC (Staphylococcus aureus [13]) was 4 mg/L (≈ 10.9 µM), the MIC (Staphylococcus aureus [14]) was 2 mg/L (≈ 5.44 µM) and the MIC (Staphylococcus aureus [15]) was 0.5 mg/L (≈ 1.36 µM). The MIC (Staphylococcus aureus [16]) was 0.5 mg/L (≈ 1.36 µM), the MIC (Staphylococcus aureus [17]) was 0.03 mg/L (≈ 0.0817 µM) and the MIC (Staphylococcus aureus [18]) was 0.25 mg/L (≈ 0.68 µM). The MIC (Staphylococcus aureus [19]) was 0.016 mg/L (≈ 0.0435 µM), the MIC (Staphylococcus aureus [20]) was 4 mg/L (≈ 10.9 µM) and the MIC (Staphylococcus aureus [21]) was 0.5 mg/L (≈ 1.36 µM).
